HSF1 activator = increases HSF-1 driven luciferase reporter signal. 1.7% of 300,000 active. activation, % at 9 µM. NIH3T3-HGL HSF-1 luciferase reporter, MG132, 8 h; 100% = twice DMSO control signal. AID 504408;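 active = mean replicate activation of at least 50% with a set share of replicates each reaching 50%; inconclusive = only one of those two conditions met; inactive = mean below 50% and too few replicates reaching it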;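 note: 0% = median of the neutral control wells and 100% = twice that signal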
AI-2 QS mod = modulators of Vibrio harveyi AI-2 quorum sensing system; 0.4% of 300,000 active; activity change, % at 7.5 µM; Vibrio harveyi JMH597 AI-2 luminescence/OD600 ratio, 9 h; hits give low values; strain lacks LuxN and CqsS sensors; 0 = neutral-control median; in the data active = activity change below about -75%, passing the limit was not always enough; inconclusive = no clear call, values can overlap the other calls;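 note: luminescence divided by OD600 gain over 9 h not by final OD600 alone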
ALR H2O2 inh = blocks human ALR sulfhydryl oxidase activity. AID 485317. purified ALR, DTT oxidation, H2O2 HRP-luminol luminescence. P55789. inhibition, % (no concentration beside the values). 3.8% of 290,000 active;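 active = mean replicate inhibition above about 79%, with every replicate also reaching it, limit read from the data; inconclusive = only one of the two criteria met; inactive = mean below limit and not every replicate reaching it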
Target sequence (P55789 whole entry, looked up): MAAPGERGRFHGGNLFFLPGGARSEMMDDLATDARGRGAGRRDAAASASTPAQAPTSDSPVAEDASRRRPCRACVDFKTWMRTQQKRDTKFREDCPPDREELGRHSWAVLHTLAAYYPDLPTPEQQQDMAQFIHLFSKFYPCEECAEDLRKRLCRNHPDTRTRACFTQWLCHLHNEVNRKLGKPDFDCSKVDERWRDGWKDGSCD
core dimer inh = blocks dimerization of HCV core protein | TR-FRET GST/Flag-core106 dimerization, 1536-well | inhibition, % at 5 µM | 0.33% of 300,000 active | AID 1899;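 active = inhibition above the mean of all tested compounds plus 3 SD, set per screening campaign, cut at about 45% in these data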
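test system = GST/Flag-tagged HCV core106 proteins | probe or stimulus = Eu donor and XL665 acceptor anti-tag antibodies | times = compound-protein-antibody incubation 4 h at 22.5 °C | signal = TR-FRET, excitation 340 nm, emission 617 and 671 nm | measure = percent inhibition of core106 dimerization signal | controls = wells lacking GST-core106 and wells with excess unlabelled core106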
PHOSPHO1 block = blocks human PHOSPHO1 phosphatase activity | Q8TCT1 | recombinant PHOSPHO1, absorbance phosphatase assay | inhibition, % at 13.3 µM | 1.1% of 290,000 active; in the data active = inhibition above about 60%
Target sequence (Q8TCT1 whole entry, looked up): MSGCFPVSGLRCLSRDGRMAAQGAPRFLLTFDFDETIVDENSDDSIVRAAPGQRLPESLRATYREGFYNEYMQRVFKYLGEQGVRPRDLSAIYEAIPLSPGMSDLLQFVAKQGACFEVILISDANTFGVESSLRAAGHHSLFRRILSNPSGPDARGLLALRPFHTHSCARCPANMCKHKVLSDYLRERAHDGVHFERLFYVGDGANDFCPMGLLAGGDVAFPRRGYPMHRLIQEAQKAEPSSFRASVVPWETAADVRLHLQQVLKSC
HSF1 inh = HSF1 inhibition; NIH3T3-HGL HSE-luciferase, MG132-induced, luminescence 8 h; hits give low values; activity change, negative = inhibition, % at 7.5 µM (by protocol); 0.77% of 300,000 active; AID 2098;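 active = more than half of replicate wells show activity change below -50%, luminescence cut by over half; inconclusive = some wells, but at most half, below -50%; inactive = no replicate well below -50%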;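 note: luciferase reports HSF-1 transcriptional activity via heat shock element; 0% = median of DMSO wells and -100% = zero luminescence signal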
Starred values were filed as active, the others as inactive; ? = inconclusive; . = not tested or not shown. Most compounds without a hit are left out; they make up all but 6.8% or so of the library.

SMILES	HSF1 activator	AI-2 QS mod	ALR H2O2 inh	core dimer inh	PHOSPHO1 block	HSF1 inh
Clc1ccc(SCc2cn3ccsc3n2)cc1	111.0*	2.2	31.8	-2.0	6.4	73.4
Cc1ccccc1C(=O)NNC(=O)CSc1nnc(-c2ccncc2)n1-c1ccccc1	-8.7	5.3	-2.0	-8.2	0.7	-9.7
O=C(c1c(O)cc(O)cc1O)C1c2c(cc(O)c3c2O[C@H](c2ccc(O)cc2)[C@@H](O)C3)OC1c1ccc(O)cc1 (some centres not stated)	.	.	98.9*	.	.	.
COc1cc(C2Nc3ccc4ncccc4c3C3=C2C(=O)CCC3)cc(OC)c1O (configuration not stated)	8.1	14.2	.	-3.1	-2.4	1.9
On1ccccc1=S	.	.	92.4*	3.1	.	.
NS(=O)(=O)c1ccc(CCNC(=O)c2cc(-c3ccccc3)nc3ccccc23)cc1	64.1*	-4.4	-13.7	-21.2	-6.6	21.0
CCCCN(C)C(=S)Nc1ccc2nc(N3CCN(CC)CC3)cc(C)c2c1	-70.6	19.2	15.5	1.1	53.0	-63.8*
CCOC(=O)c1ccc(NC(=O)CN2C(=O)CN(C(C)=O)C2=S)cc1	37.6	27.0	99.4*	-11.4	19.1	-0.6
O=C1CSC(c2ccc(Cl)cc2)N1c1cccnc1 (configuration not stated)	21.2	-17.6	98.3*	-4.3	45.0	4.8
O=S(=O)(c1ccc(NC(=S)N2CCN(c3ccc(O)cc3)CC2)cc1)N1CCOCC1	.	16.1	99.3*	-0.8	-32.7	.
N#CCC(CNc1ncc(C(F)(F)F)cc1Cl)OC(=O)c1cccc([N+](=O)[O-])c1 (configuration not stated)	.	8.0	-1.0	1.7	-6.9	.
CCC1(c2ccc(Cl)cc2)NC(=S)N(c2ccc(C)c(C)c2)N1 (configuration not stated)	47.8	4.4	96.9*	3.2	67.6*	18.9
O=C(OCc1ccccc1)/C(=C/c1cccc2ccccc12)NC(=O)c1ccccc1	8.5	10.4	-3.7	15.1	-11.7	1.9
Cn1cnc(S(=O)(=O)NCc2ccc(Br)cc2)c1	1.4	18.1	-6.7	-13.2	42.6	1.6
CCN(CC)c1ccc(CNc2nnnn2C)cc1	-1.2	-5.7	99.0*	2.6	24.3	-3.1
COc1ccc(-c2nn(-c3ccccc3)cc2C(=O)Nc2cccc(C(=O)O)c2)cc1[N+](=O)[O-]	3.3	.	42.6	17.4	9.2	-7.2
Cn1c(=O)c2c(ncn2CCOc2ccc(F)cc2)n(C)c1=O	-19.4	4.4	19.7	-12.9	43.3	-0.8
Nc1ccc(O)c(-c2nc3ccccc3s2)c1	9.6	29.9	-7.5	82.0*	31.0	-1.1
CC1(C)CC(NC(=O)c2ccccc2C(=O)NC2CC(C)(C)NC(C)(C)C2)CC(C)(C)N1	3.5	22.5	-3.3	-2.4	-12.6	-2.3
COC(=O)c1sccc1NC(=O)Nc1ccc(C)c(C)c1	.	18.7	47.5	.	37.0	.
CSC(=NC#N)N1CCN(c2cccc(Cl)c2)CC1	19.0	12.8	93.7*	-4.1	16.2	13.9
O=C(NCC(c1ccco1)N1CCN(c2ccc(F)cc2)CC1)OCc1ccccc1 (configuration not stated)	3.7	36.5	15.5	-1.0	4.1	5.0
CC1CCC(C(=O)NC(C(=O)NCc2cccnc2)C(C)C)CC1 (configuration not stated)	38.4	1.4	-1.6	-0.9	-6.4	4.4
c1ccc(Nc2nc3ccccc3o2)cc1	43.3	21.6	-13.6	-0.2	17.1	24.2
COc1ccc(-n2c(CNC(=O)COc3ccc(Cl)cc3Cl)n[nH]c2=S)cc1	.	-4.3	3.9	4.5	-7.3	.
CCOc1ccc(Cc2nnc(SCC(=O)Nc3ccccc3)n(N)c2=O)cc1	-9.3	34.4	-2.0	-1.4	.	0.5
O=S(=O)(Nc1cccc(-n2cnnn2)c1)c1cc(Cl)ccc1Cl	-91.2	0.4	2.1	-3.4	22.5	-88.0*
NCCCC[C@H](N)c1nnc([C@H](CCC(=O)O)NC(=O)C2CCNCC2)o1	-11.0	36.1	-14.3	1.9	-32.9	-4.4
COc1cccc(C(=O)CC(=O)C(=O)Nc2cc(OC)c(OC)c(OC)c2)c1	-62.3	7.9	-28.2	-5.8	22.7	-57.5*
